What was measured:
[1] = test system: Spleen; experiment: Biodistribution in CD1 mouse spleen assessed per gram of wet tissue at 400 to 600 kBq, iv after 60 mins post-injection by gamma counting; format: ADME, organism-based; conditions: in vivo, 1 h
Outline: (§1)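 Female CD-1 mice (~8-12 weeks, 20-28 g), habituated ≥48 h and fasted 24 h with water available. The [18F] tracer (>150 GBq/μmol at end of synthesis) was given in 200 μL saline into the tail vein of conscious animals. At each time point, n=4-5, mice were anaesthetised, blood and urine sampled, then killed by cervical dislocation. Organs were weighed and γ-counted, and values calculated as % ID/g wet tissue.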

[2] = Biodistribution in CD1 mouse thymus assessed per gram of wet tissue at 400 to 600 kBq, iv after 60 mins post-injection by gamma counting; format: ADME, organism-based; conditions: in vivo, 1 h; outline: as §1
[3] = test system: Brain; experiment: Biodistribution in CD1 mouse brain assessed per gram of wet tissue at 400 to 600 kBq, iv after 120 mins post-injection by gamma counting; format: ADME, organism-based; conditions: in vivo, 2 h
Outline: (§2)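 Female CD-1 mice (~8-12 weeks, 20-28 g) were fasted 24 h with free water. Conscious mice got 400-600 kBq [¹⁸F] tracer in saline by tail vein. At 5, 30, 60 or 120 min (n=4-5 per time) they were anesthetized, blood and urine sampled, then killed by cervical dislocation. Organs were weighed and γ-counted, giving % ID/g wet tissue.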

[4] = test system: Intestine; experiment: Biodistribution in CD1 mouse intestine assessed per gram of wet tissue at 400 to 600 kBq, iv after 120 mins post-injection by gamma counting; format: ADME, organism-based; conditions: in vivo, 2 h; outline: as §2
[5] = Biodistribution in CD1 mouse thymus assessed per gram of wet tissue at 400 to 600 kBq, iv after 120 mins post-injection by gamma counting; format: ADME, organism-based; conditions: in vivo, 2 h; outline: as §1
[6] = test system: Muscle tissue; experiment: Biodistribution in CD1 mouse muscle assessed per gram of wet tissue at 400 to 600 kBq, iv after 120 mins post-injection by gamma counting; format: ADME, organism-based; conditions: in vivo, 2 h; outline: as §1
[7] = test system: Blood; experiment: Biodistribution in CD1 mouse blood assessed per gram of wet tissue at 400 to 600 kBq, iv after 60 mins post-injection by gamma counting in presence of 1 mg/kg, ip sigma 1/sigma 2 receptor antagonist haloperidol treated before compound addition; format: organism-based; set-up: dose 1 mg/kg, route intravenous; conditions: in vivo, 1 h
Outline: (§3)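 Blocking arm in fasted female CD-1 mice (n=5). […] Animals were killed at 60 min post-injection, and organs were weighed and γ-counted as % ID/g wet tissue. Percent change was taken against the 60 min control group, with two-tailed unpaired Student's t test.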

[8] = test system: Brain; experiment: Biodistribution in CD1 mouse brain assessed per gram of wet tissue at 400 to 600 kBq, iv after 60 mins post-injection by gamma counting in presence of 1 mg/kg, ip sigma 1/sigma 2 receptor antagonist haloperidol treated before compound addition; format: organism-based; set-up: dose 1 mg/kg, route intravenous; conditions: in vivo, 1 h; outline: as §3
[9] = test system: Liver; experiment: Biodistribution in CD1 mouse liver assessed increase in drug uptake at 400 to 600 kBq, iv after 60 mins post-injection by gamma counting in presence of 1 mg/kg, ip sigma 1/sigma 2 receptor antagonist haloperidol treated before compound addition; format: organism-based; set-up: dose 1 mg/kg, route intravenous; conditions: in vivo, 1 h; outline: as §3
[10] = test system: Kidney; experiment: Biodistribution in CD1 mouse kidney assessed per gram of wet tissue at 400 to 600 kBq, iv after 60 mins post-injection by gamma counting in presence of 1 mg/kg, ip sigma 1/sigma 2 receptor antagonist haloperidol treated before compound addition; format: organism-based; set-up: dose 1 mg/kg, route intravenous; conditions: in vivo, 1 h; outline: as §3
[11] = test system: Spleen; experiment: Biodistribution in CD1 mouse spleen assessed per gram of wet tissue at 400 to 600 kBq, iv after 60 mins post-injection by gamma counting in presence of 1 mg/kg, ip sigma 1/sigma 2 receptor antagonist haloperidol treated before compound addition; format: organism-based; set-up: route intravenous; conditions: in vivo, 1 h
Outline: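 They were killed at 60 min pi, and organs were weighed and γ-counted as % ID/g wet tissue. Comparison with controls used Student's t test (independent, two-tailed).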

[12] = Biodistribution in CD1 mouse gonad assessed per gram of wet tissue at 400 to 600 kBq, iv after 60 mins post-injection by gamma counting in presence of 1 mg/kg, ip sigma 1/sigma 2 receptor antagonist haloperidol treated before compound addition; format: organism-based; set-up: dose 1 mg/kg, route intravenous; conditions: in vivo, 1 h; outline: as §3
[13] = Ratio of drug level in cerebellum to plasma in CD1 mouse at 400 to 600 kBq, iv after 120 mins post-injection; format: ADME, organism-based
Outline: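 Female CD-1 mice (~8-12 weeks, 20-28 g), fasted 24 h with free water; 400-600 kBq tracer in 200 μL saline by tail vein into conscious animals. Killed at set times pi (n=4-5 per time); blood and organs weighed, γ-counted, expressed as % ID/g wet tissue; ratio from cerebellum and plasma uptake.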

[14] = test system: Spleen; experiment: Drug uptake in CD1 mouse spleen at 400 to 600 kBq, iv after 120 mins post-injection by gamma counting relative to initial uptake; format: ADME, organism-based; conditions: in vivo, 2 h
Outline: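 Organ % ID/g was measured by γ-counting after tail-vein injection of 400-600 kBq [18F] tracer in saline to fasted female CD-1 mice (n=4-5 per time). The 120 min pi value is expressed relative to the initial (5 min pi) uptake.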

[15] = Ratio of drug level in cerebellum to plasma in CD1 mouse at 400 to 600 kBq, iv after 60 mins post-injection in presence of 1 mg/kg, ip sigma 1/sigma 2 receptor antagonist haloperidol treated before compound addition; format: organism-based; set-up: route intravenous
Outline: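 Killed 60 min pi; blood and cerebellum weighed, γ-counted as % ID/g wet tissue, ratio derived; Student's two-tailed t test versus untreated controls.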

[16] = Chemical stability assessed as occurrence of defluorination by radio-TLC and analytical radio-HPLC; format: physicochemical
[17] = test system: Brain; experiment: Biodistribution in CD1 mouse brain assessed per gram of wet tissue at 400 to 600 kBq, iv after 5 mins post-injection by gamma counting; format: ADME, organism-based; conditions: in vivo; outline: as §2
[18] = test system: Stomach; experiment: Biodistribution in CD1 mouse stomach assessed per gram of wet tissue at 400 to 600 kBq, iv after 5 mins post-injection by gamma counting; format: ADME, organism-based; conditions: in vivo; outline: as §1
[19] = test system: Intestine; experiment: Biodistribution in CD1 mouse intestine assessed per gram of wet tissue at 400 to 600 kBq, iv after 5 mins post-injection by gamma counting; format: ADME, organism-based; conditions: in vivo; outline: as §2
[20] = test system: Liver; experiment: Biodistribution in CD1 mouse liver assessed per gram of wet tissue at 400 to 600 kBq, iv after 5 mins post-injection by gamma counting; format: ADME, organism-based; conditions: in vivo; outline: as §1
[21] = Biodistribution in CD1 mouse urine assessed as per gram of wet bladder at 400 to 600 kBq, iv after 5 mins post-injection by gamma counting; format: ADME, organism-based; conditions: in vivo; outline: as §1
[22] = test system: Spleen; experiment: Biodistribution in CD1 mouse spleen assessed per gram of wet tissue at 400 to 600 kBq, iv after 5 mins post-injection by gamma counting; format: ADME, organism-based; conditions: in vivo; outline: as §1
[23] = test system: Heart; experiment: Biodistribution in CD1 mouse heart assessed per gram of wet tissue at 400 to 600 kBq, iv after 30 mins post-injection by gamma counting; format: ADME, organism-based; conditions: in vivo, 0.5 h; outline: as §2
[24] = Biodistribution in CD1 mouse urine assessed as per gram of wet bladder at 400 to 600 kBq, iv after 30 mins post-injection by gamma counting; format: ADME, organism-based; conditions: in vivo, 0.5 h; outline: as §1
[25] = test system: Muscle tissue; experiment: Biodistribution in CD1 mouse muscle assessed per gram of wet tissue at 400 to 600 kBq, iv after 30 mins post-injection by gamma counting; format: ADME, organism-based; conditions: in vivo, 0.5 h; outline: as §1
[26] = test system: Blood; experiment: Biodistribution in CD1 mouse blood assessed per gram of wet tissue at 400 to 600 kBq, iv after 60 mins post-injection by gamma counting; format: ADME, organism-based; conditions: in vivo, 1 h; outline: as §2

[18F]CCCC1OC2(CCN(Cc3ccccc3)CC2)c2ccccc21 (stereo unspecified)
Drug uptake [1]: 5.56 %ID | Drug uptake [2]: 2.87 %ID | Drug uptake [3]: 2.14 %ID | Drug uptake [4]: 9.03 %ID | Drug uptake [5]: 2.86 %ID | Drug uptake [6]: 0.97 %ID | Drug uptake [7]: 0.56 %ID | Drug uptake [8]: 0.54 %ID | Drug uptake [9]: 3.89 %ID | Drug uptake [10]: 3.42 %ID | Drug uptake [11]: 1.89 %ID | Drug uptake [12]: 4.92 %ID | Kp at 2 h [13]: 5.48 | Drug uptake [14]: > 70% | Kp at 1 h [15]: 1 | Stability [16]: Stable | Drug uptake [17]: 3.66 %ID | Drug uptake [18]: 3.39 %ID | Drug uptake [19]: 4.35 %ID | Drug uptake [20]: 5.54 %ID | Drug uptake [21]: 2.89 %ID | Drug uptake [22]: 4.51 %ID | Drug uptake [23]: 3.75 %ID | Drug uptake [24]: 24.3 %ID | Drug uptake [25]: 1.8 %ID | Drug uptake [26]: 0.37 %ID
